For experiment [1], the target named is T1, L-lactate dehydrogenase A chain (Homo sapiens, UniProt P00338). The experiment is described as follows: Inhibition of LDHA in human MIA PaCa-2 cells assessed as decrease in lactate production incubated for 2 hrs by lactate oxidase-coupled fluorescence based assay. Type of experiment: cell-based.
For experiment [2], the species on record is Sus scrofa. The experiment is described as follows: Inhibition of porcine heart MDH using malic acid as substrate preincubated for 10 mins followed by substrate addition and measured after 5 mins by resazurin based fluorescence based assay. The conditions noted are these: time 15.0 min. Background: Resazurin is reduced to fluorescent resorufin, in cell work by metabolically active cells.

The test system of experiment [3] is MIA PaCa-2. Kind of experiment: Cytotoxicity against human MIA PaCa-2 cells assessed as reduction in cell viability after 48 hrs by CellTiter-Glo assay. Type of experiment: functional, cell-based. The note with it: MIA PaCa-2, 48 h. For orientation: Cellular ATP, detected with luciferase, serves as a proxy for viable cell number.
Experiment [4] deals with A673. Kind of experiment: Cytotoxicity against human A673 cells assessed as reduction in cell viability after 48 hrs by CellTiter-Glo assay. It is filed as functional, cell-based. The note with it: A673, 48 h.
Experiment [5] deals with T1, L-lactate dehydrogenase A chain. Kind of experiment: Inhibition of recombinant human LDHA using sodium pyruvate as substrate preincubated for 5 mins followed by diaphorase/resazurin addition and measured after 20 mins by fluorescence based assay.
Experiment [6] addresses L-lactate dehydrogenase B chain (Homo sapiens) (UniProt P07195). The experiment is described as follows: Inhibition of recombinant human LDHB using sodium pyruvate as substrate preincubated for 5 mins followed by diaphorase/resazurin addition and measured after 20 mins by fluorescence based assay.
The target of experiment [7] is T1, L-lactate dehydrogenase A chain. Kind of experiment: Inhibition of LDHA in human A673 cells assessed as decrease in lactate production incubated for 2 hrs by lactate oxidase-coupled fluorescence based assay. It is filed as cell-based.
Experiment [8] shares this target. Kind of experiment: Inhibition of GS[HiBiT]GS-tagged LDHA (unknown origin) expressed in HEK-293T cells measured after 1 hr by […]. It is filed as cell-based. The method, boiled down: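 HEK293T cells were transiently transfected for 24 h with CMV-driven LDHA carrying a C-terminal GS[HiBiT]GS tag, then reseeded at 2500 cells/well in DPBS with Ca/Mg and 1 g/L glucose. […] Cells were lysed with NP40, and 11S (100 nM final) plus furimazine was added.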

Activity calls are given as the source filed them. No rule for the calls is given here.

Here are results for 21 molecules from ChEMBL document CHEMBL4665801, “Pyrazole-Based Lactate Dehydrogenase Inhibitors with Optimized Cell Activity and Pharmacokinetic Properties” (J Med Chem, 2020).

By IC50 is commonly meant the midpoint of a concentration-inhibition curve.

Chain of L-lactate dehydrogenase B chain (Homo sapiens) (P07195 2-334 limits assumed): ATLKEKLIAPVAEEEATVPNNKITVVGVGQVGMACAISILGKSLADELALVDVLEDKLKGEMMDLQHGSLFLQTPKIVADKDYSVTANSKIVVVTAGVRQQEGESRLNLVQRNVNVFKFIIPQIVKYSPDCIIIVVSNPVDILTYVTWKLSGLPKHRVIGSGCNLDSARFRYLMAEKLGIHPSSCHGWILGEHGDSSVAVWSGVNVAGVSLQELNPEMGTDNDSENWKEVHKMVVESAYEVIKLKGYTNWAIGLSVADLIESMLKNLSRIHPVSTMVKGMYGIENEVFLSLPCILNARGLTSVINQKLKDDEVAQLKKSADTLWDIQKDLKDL

For `Cc1cc(C#Cc2cccc(-c3nn(-c4nc(C(=O)O)cs4)c(CC4CC4)c3Cc3ccc(S(N)(=O)=O)c(F)c3)c2)c(C)s1`, the half-maximal inhibitory concentration (IC50) was found to be 218 nM in experiment [1]; 810 nM in experiment [3]; 716 nM in experiment [4]; 235 nM in experiment [5]; 161 nM in experiment [7]; 299 nM in experiment [8]. Further, the inhibition result in experiment [2] was “inactive”. Also, in experiment [6], the inhibition entry is “Active”.
With `NS(=O)(=O)c1ccc(Cc2c(-c3ccc(F)c(C#CCC4CCCO4)c3)nn(-c3nc(C(=O)O)cs3)c2CC2CC2)cc1F` (stereo not drawn), the half-inhibitory concentration (IC50) in experiment [1] came out at 937 nM; in experiment [3], 1220 nM; in experiment [4], 1380 nM; in experiment [5], 9 nM; in experiment [7], 933 nM; in experiment [8], 178 nM. Also, the inhibition result in experiment [2] is “inactive”. The inhibition entry in experiment [6] was “Active”.
With `NS(=O)(=O)c1ccc(Cc2c(-c3ccc(F)c(C#CC4CCC4)c3)nn(-c3nc(C(=O)O)cs3)c2CC2CC2)cc1F`, the 50% inhibitory concentration (IC50) in experiment [1] came to 428 nM; in experiment [3], 573 nM; in experiment [4] it was 593 nM; in experiment [5] it was 23 nM; in experiment [7], 378 nM; in experiment [8], 133 nM. Besides, the inhibition result in experiment [2] was “inactive”. In experiment [6], the inhibition entry was “Active”.
For `NS(=O)(=O)c1ccc(Cc2c(-c3cccc(-c4ccccc4)c3)nn(-c3nc(C(=O)O)cs3)c2CC2CC2)cc1F`, the half-maximal inhibitory concentration (IC50) was found to be 867 nM in experiment [1]; 3380 nM in experiment [3]; 1140 nM in experiment [4]; 25 nM in experiment [5]; 613 nM in experiment [7]; 150 nM in experiment [8]. Moreover, the inhibition entry in experiment [2] was “inactive”. Further, in experiment [6], the inhibition result was “Active”.
For `CC(C)CC#Cc1cc(-c2nn(-c3nc(C(=O)O)cs3)c(CC3CC3)c2Cc2ccc(S(N)(=O)=O)c(F)c2)ccc1F`, the IC50 in experiment [1] came to 487 nM; in experiment [3] it was 909 nM; in experiment [4] it was 935 nM; in experiment [5], 54 nM; in experiment [7], 284 nM; in experiment [8], 89 nM. For the same molecule, the inhibition result in experiment [2] is “inactive”. In addition, the inhibition result in experiment [6] was “Active”.
For the molecule `NS(=O)(=O)c1ccc(Cc2c(-c3cccc(-c4ccccc4)c3)nn(-c3nc(C(=O)O)cs3)c2C2CC2(F)F)cc1` (stereo not drawn), the IC50 is 4760 nM in experiment [1]; 17700 nM in experiment [3]; 24400 nM in experiment [4]; 36 nM in experiment [5]; 1860 nM in experiment [7]; 2530 nM in experiment [8]. The inhibition entry in experiment [2] was “inactive”. In experiment [6], the inhibition entry is “Active”.
`Cc1nc(C#Cc2cccc(-c3nn(-c4nc(C(=O)O)cs4)c(CC4CC4)c3Cc3ccc(S(N)(=O)=O)c(F)c3)c2)cs1`: the IC50 in experiment [1] (mia paca-2) came out at 1180 nM; in experiment [3] it was 471 nM; in experiment [4], 347 nM; in experiment [5], 13 nM; in experiment [7] (a673), 1170 nM; in experiment [8] it was 101 nM. Further, the inhibition result in experiment [2] was “inactive”. Moreover, in experiment [6], the inhibition result was “Active”.
In the case of `N#CC#Cc1cc(-c2nn(-c3nc(C(=O)O)cs3)c(CC3CC3)c2Cc2ccc(S(N)(=O)=O)c(F)c2)ccc1F`, the IC50 in experiment [1] is 4400 nM; in experiment [3] it was above 30000 nM; in experiment [4], above 30000 nM; in experiment [5], 15 nM; in experiment [7], 4010 nM; in experiment [8], 474 nM. The inhibition entry in experiment [2] was “inactive”. In experiment [6], the inhibition result was “Active”.
In the case of `NS(=O)(=O)c1ccc(Cc2c(-c3ccc(F)c(C#CCC4CC4)c3)nn(-c3nc(C(=O)O)cs3)c2CC2CC2)cc1F`, the IC50 in experiment [1] was 259 nM; in experiment [3] it was 1030 nM; in experiment [4], 1020 nM; in experiment [5], 31 nM; in experiment [7], 234 nM; in experiment [8], 89 nM. In addition, the inhibition result in experiment [2] was “inactive”. In addition, the inhibition result in experiment [6] is “Active”.
As for `NS(=O)(=O)c1ccc(Cc2c(-c3cccc(-c4ccccc4)c3)nn(-c3nc(C(=O)O)cs3)c2CC(F)(F)F)cc1`, the IC50 in experiment [1] was determined as 19400 nM; in experiment [3], 3170 nM; in experiment [4], 148 nM; in experiment [5], 274 nM; in experiment [7] it was 9720 nM; in experiment [8], 15800 nM. Also, the inhibition entry in experiment [2] was “inactive”. For the same molecule, the inhibition entry in experiment [6] was “Active”.
For the molecule `C#Cc1cc(-c2nn(-c3nc(C(=O)O)cs3)c(CC3CC3)c2Cc2ccc(S(N)(=O)=O)c(F)c2)ccc1F`, the half-inhibitory concentration (IC50) in experiment [1] stood at 660 nM; in experiment [3], 4020 nM; in experiment [4] it was 4350 nM; in experiment [5], 9 nM; in experiment [7], 902 nM; in experiment [8] it was 253 nM. Also, the inhibition result in experiment [2] is “inactive”. Further, the inhibition entry in experiment [6] was “Active”.
For `CC(C)(C)/C=C/c1cc(-c2nn(-c3nc(C(=O)O)cs3)c(CC3CC3)c2Cc2ccc(S(N)(=O)=O)c(F)c2)ccc1F`, the half-maximal inhibitory concentration (IC50) in experiment [1] was determined as 255 nM; in experiment [3] it was 1900 nM; in experiment [4], 2260 nM; in experiment [5], 59 nM; in experiment [7] it was 361 nM; in experiment [8], 112 nM. For the same molecule, the inhibition entry in experiment [2] was “inactive”. Further, in experiment [6], the inhibition result was “Active”.
As for `Cc1cnc(C#Cc2cccc(-c3nn(-c4nc(C(=O)O)cs4)c(CC4CC4)c3Cc3ccc(S(N)(=O)=O)c(F)c3)c2)s1`, the IC50 turned out to be 487 nM in experiment [1]; 360 nM in experiment [3]; 309 nM in experiment [4]; 17 nM in experiment [5]; 527 nM in experiment [7]; 90 nM in experiment [8]. In addition, in experiment [2], the inhibition result is “inactive”. In addition, the inhibition entry in experiment [6] is “Active”.
In the case of `Cc1cc(C#Cc2cccc(-c3nn(-c4nc(C(=O)O)cs4)c(CC4CC4)c3Cc3ccc(S(N)(=O)=O)c(F)c3)c2)cs1`, the IC50 turned out to be 657 nM in experiment [1]; 332 nM in experiment [3]; 359 nM in experiment [4]; 87 nM in experiment [5]; 494 nM in experiment [7]; 95 nM in experiment [8]. Besides, the inhibition entry in experiment [2] was “inactive”. Further, the inhibition result in experiment [6] was “Active”.
On to `Cc1ncc(C#Cc2cccc(-c3nn(-c4nc(C(=O)O)cs4)c(CCC4CC4)c3Cc3ccc(S(N)(=O)=O)c(F)c3)c2)s1`, for which the concentration for half-maximal inhibition (IC50) in experiment [1] was found to be 334 nM; in experiment [3], 218 nM; in experiment [4], 218 nM; in experiment [5], 24 nM; in experiment [7], 434 nM; in experiment [8], 17800 nM. The inhibition result in experiment [2] is “inactive”. Also, the inhibition result in experiment [6] was “Active”.
With `NS(=O)(=O)c1ccc(Cc2c(-c3ccc(F)c(-c4ccccc4)c3)nn(-c3nc(C(=O)O)cs3)c2CC2CC2)cc1`, the IC50 in experiment [1] was determined as 1220 nM; in experiment [3] it was 8450 nM; in experiment [4], 2650 nM; in experiment [5], 23 nM; in experiment [7], 835 nM; in experiment [8], 401 nM. For the same molecule, in experiment [2], the inhibition entry is “inactive”. The inhibition entry in experiment [6] was “Active”.
Consider `NS(=O)(=O)c1ccc(Cc2c(-c3ccc(F)c(/C=C/C4CC4)c3)nn(-c3nc(C(=O)O)cs3)c2CC2CC2)cc1F`, for which the IC50 in experiment [1] is 231 nM; in experiment [3], 837 nM; in experiment [4], 833 nM; in experiment [5] it was 15 nM; in experiment [7] it was 320 nM; in experiment [8], 134 nM. Also, the inhibition entry in experiment [2] was “inactive”. Also, in experiment [6], the inhibition entry is “Active”.
On to `CCCCC#Cc1cc(-c2nn(-c3nc(C(=O)O)cs3)c(CC3CC3)c2Cc2ccc(S(N)(=O)=O)c(F)c2)ccc1F`, for which the IC50 amounted to 298 nM in experiment [1]; 845 nM in experiment [3]; 773 nM in experiment [4]; 50 nM in experiment [5]; 405 nM in experiment [7]; 106 nM in experiment [8]. In addition, in experiment [2], the inhibition entry was “inactive”. In addition, the inhibition result in experiment [6] is “Active”.
As to `CC(F)C#Cc1cc(-c2nn(-c3nc(C(=O)O)cs3)c(CC3CC3)c2Cc2ccc(S(N)(=O)=O)c(F)c2)ccc1F` (stereo not drawn), the IC50 is 822 nM in experiment [1]; 1020 nM in experiment [3]; 1130 nM in experiment [4]; 14 nM in experiment [5]; 800 nM in experiment [7]; 127 nM in experiment [8]. Moreover, the inhibition entry in experiment [2] is “inactive”. In addition, the inhibition result in experiment [6] was “Active”.
As for `Cc1cnc(C#Cc2cccc(-c3nn(-c4nc(C(=O)O)cs4)c(CCC4CC4)c3Cc3ccc(S(N)(=O)=O)c(F)c3)c2)s1`, the IC50 in experiment [1] was 417 nM; in experiment [3] it was 173 nM; in experiment [4], 180 nM; in experiment [5] it was 33 nM; in experiment [7] it was 364 nM; in experiment [8] it was 84 nM. Moreover, the inhibition result in experiment [2] was “inactive”. In addition, the inhibition result in experiment [6] was “Active”.
Regarding `NS(=O)(=O)c1ccc(Cc2c(-c3ccc(F)c(-c4ccccc4)c3)nn(-c3nc(C(=O)O)cs3)c2CC2CC2)cc1F`, the half-inhibitory concentration (IC50) was 585 nM in experiment [1]; 3420 nM in experiment [3]; 1340 nM in experiment [4]; 23 nM in experiment [5]; 465 nM in experiment [7]; 141 nM in experiment [8]. Moreover, the inhibition result in experiment [2] was “inactive”. The inhibition entry in experiment [6] is “Active”.
